Test results reported in PMC7498158 (Journal of Medicinal Chemistry, 2020).

Columns and labels:
Format in all cases: biochemical
PLAAT4 = target: T1, PLAAT4 (Homo sapiens, UniProt Q9UL19)
T1 sequence (Q9UL19 1-164): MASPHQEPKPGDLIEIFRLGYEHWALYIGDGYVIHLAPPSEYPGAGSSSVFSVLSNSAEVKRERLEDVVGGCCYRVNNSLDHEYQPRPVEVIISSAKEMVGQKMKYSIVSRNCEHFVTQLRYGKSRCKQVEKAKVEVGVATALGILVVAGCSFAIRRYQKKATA
In short: (§1)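 Human PLAAT cDNA (C-terminal FLAG, pcDNA3.1) was PEI-transfected into HEK293T; cytosol came from a 100,000g spin. Cytosol was preincubated with test compound (30 min, rt), then MB064 (20 min, rt). Conditions: PLAAT2 0.25 μg/μL, 250 nM; PLAAT3 0.5 μg/μL, 250 nM; PLAAT4/5 1 μg/μL, 500 nM. In-gel fluorescence was normalized to Coomassie, in triplicate. Single-concentration screen or IC50 from dose–response curves.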

PLAAT5 = target: T2, PLAAT5 (Homo sapiens, UniProt Q96KN8)
T2 sequence (Q96KN8 1-279): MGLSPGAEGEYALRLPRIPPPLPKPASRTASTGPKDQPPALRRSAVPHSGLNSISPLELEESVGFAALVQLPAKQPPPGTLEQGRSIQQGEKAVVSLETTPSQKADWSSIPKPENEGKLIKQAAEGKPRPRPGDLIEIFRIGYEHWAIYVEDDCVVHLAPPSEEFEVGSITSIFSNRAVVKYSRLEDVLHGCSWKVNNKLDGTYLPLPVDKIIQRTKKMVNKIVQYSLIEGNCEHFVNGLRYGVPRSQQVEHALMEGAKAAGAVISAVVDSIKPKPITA
In short: as §1

mDAGLβ = target: T3, mDAGLβ (Mus musculus, UniProt Q91WC9); test: gel-based ABPP, mouse brain membrane proteome; conditions: 10 μM
T3 sequence (Q91WC9 1-669): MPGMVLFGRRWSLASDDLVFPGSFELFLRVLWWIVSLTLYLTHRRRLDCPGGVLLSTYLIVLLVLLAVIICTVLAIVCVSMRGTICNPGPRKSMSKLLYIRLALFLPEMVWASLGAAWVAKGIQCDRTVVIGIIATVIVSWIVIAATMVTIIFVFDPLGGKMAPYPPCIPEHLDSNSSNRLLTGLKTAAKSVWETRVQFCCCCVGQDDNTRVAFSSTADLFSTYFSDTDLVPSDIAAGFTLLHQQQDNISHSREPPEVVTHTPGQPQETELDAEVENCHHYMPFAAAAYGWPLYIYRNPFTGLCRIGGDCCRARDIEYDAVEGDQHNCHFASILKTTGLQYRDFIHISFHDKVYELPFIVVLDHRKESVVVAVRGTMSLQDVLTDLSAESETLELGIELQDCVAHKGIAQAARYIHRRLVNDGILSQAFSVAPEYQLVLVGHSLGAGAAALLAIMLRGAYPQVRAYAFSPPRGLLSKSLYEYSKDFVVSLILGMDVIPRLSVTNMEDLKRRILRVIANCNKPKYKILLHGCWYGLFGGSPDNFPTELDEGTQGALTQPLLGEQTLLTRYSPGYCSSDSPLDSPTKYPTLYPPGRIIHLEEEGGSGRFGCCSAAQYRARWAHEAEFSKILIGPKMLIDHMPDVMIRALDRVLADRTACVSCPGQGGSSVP
In short: (§2)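 Mouse brain was dounce-homogenized in 20 mM HEPES pH 7.2 with DTT, MgCl2 and benzonase. The membrane pellet from ultracentrifugation (100,000g, 45 min, 4 °C) was used at 2 μg/μL. It was preincubated with test compound in DMSO (30 min, rt), then labeled with MB064 (250 nM) or FP-TAMRA (500 nM) for 15 min at rt. Samples ran on 10% SDS-PAGE; fluorescence was normalized to Coomassie staining.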

hMAGL = target: T4, hMAGL (Homo sapiens, UniProt Q99685); test: natural substrate-based fluorescence assay MAGL; conditions: 10 μM
T4 sequence (Q99685 1-303): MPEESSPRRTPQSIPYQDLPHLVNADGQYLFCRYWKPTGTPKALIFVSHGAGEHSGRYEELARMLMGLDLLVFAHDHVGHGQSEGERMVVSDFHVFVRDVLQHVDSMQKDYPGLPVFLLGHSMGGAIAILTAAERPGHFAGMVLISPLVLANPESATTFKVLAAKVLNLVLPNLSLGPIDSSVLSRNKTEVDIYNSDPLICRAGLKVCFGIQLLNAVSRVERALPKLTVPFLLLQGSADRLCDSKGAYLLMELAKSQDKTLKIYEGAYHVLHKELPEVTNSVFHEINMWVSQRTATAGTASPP

mABHD6 = target: T5, mABHD6 (Mus musculus, UniProt Q8R2Y0); test: gel-based ABPP, mouse brain membrane proteome; conditions: 10 μM
T5 sequence (Q8R2Y0 1-336): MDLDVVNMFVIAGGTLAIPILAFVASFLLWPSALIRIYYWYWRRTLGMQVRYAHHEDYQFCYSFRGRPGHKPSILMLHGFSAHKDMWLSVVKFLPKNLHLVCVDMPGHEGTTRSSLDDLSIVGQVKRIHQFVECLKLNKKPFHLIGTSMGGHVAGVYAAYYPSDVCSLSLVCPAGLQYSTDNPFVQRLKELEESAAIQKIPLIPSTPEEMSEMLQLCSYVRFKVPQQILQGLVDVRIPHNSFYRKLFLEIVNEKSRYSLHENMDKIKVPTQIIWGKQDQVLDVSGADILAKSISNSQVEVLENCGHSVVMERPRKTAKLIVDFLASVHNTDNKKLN
In short: as §2

O=C(CCCc1ccccc1)C(=O)NCCc1ccc(Oc2ccccc2)cc1 [Compound 51, 2-Oxo-N-(4-phenoxyphenethyl)-5-phenylpentanamide]
increase in activity/potency for PLAAT4 compared to 25 (PLAAT4): 10 fold | higher potency for PLAAT5 than initial hit (PLAAT5): 10 fold | inhibition of DAGLβ (in words) (mDAGLβ): not inhibited | inhibition of MAGL (in words) (hMAGL): not inhibited | inhibition of ABHD6 (in words) (mABHD6): not inhibited
